Experimental data from different studies.
Protocols differ between the studies behind these lines.
Target: Serine/threonine-protein kinase Sgk1 (SGK1, Homo sapiens, UniProt O00141)
Sequence (O00141 1-431, as in one of the studies): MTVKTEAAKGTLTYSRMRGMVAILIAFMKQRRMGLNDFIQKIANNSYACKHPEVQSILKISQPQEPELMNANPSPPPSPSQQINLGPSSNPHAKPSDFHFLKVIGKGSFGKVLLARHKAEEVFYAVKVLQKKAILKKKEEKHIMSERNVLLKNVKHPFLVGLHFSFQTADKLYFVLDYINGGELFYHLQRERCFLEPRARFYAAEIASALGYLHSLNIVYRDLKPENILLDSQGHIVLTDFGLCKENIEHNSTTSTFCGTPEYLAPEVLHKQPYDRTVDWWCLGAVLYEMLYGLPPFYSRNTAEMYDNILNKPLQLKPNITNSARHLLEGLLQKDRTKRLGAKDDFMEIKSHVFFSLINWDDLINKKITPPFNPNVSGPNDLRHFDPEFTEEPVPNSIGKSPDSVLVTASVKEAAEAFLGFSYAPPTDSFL

Cc1c(C(=O)O)cc(-c2ccc(C3CCNCC3)cc2)c2ccc(-c3ccc(C(F)(F)F)cc3)cc12 gave a remaining binding of 100% (binding; competition with immobilised ligand; 1 µM).
For CN1CC(Oc2cnc(C#N)cc2-c2ccn3nc(NC(=O)C4CC4)cc3c2)C1, the inhibition was 3% (enzyme activity; inhibitor; 1 µM).
The inhibition of CC/C(=N\NC(=O)C(C)Nc1ccccc1)c1ccc(O)c(C)c1O (centres unmarked) is reported as 44.6% (enzyme activity; inhibitor; 0.1 µM).
For C[C@H](NC(=O)c1cnc2n1[C@](C)(Cc1ccc(C#N)cc1)C(=O)N2c1cc(Cl)c(F)c(Cl)c1)C(=O)NC1(c2ccccn2)CC1, the remaining binding was 100% (cell-free assay; competition with immobilised ligand; 1 µM).
For Oc1cccc(-c2nc(N3CCOCC3)c3oc4ncccc4c3n2)c1, the remaining activity was 92% (enzyme activity; inhibitor; 10 µM).
CC(C)(C)c1nc(-c2cccc(NS(=O)(=O)c3c(F)cccc3F)c2F)c(-c2ccnc(N)n2)s1 gave a remaining activity of 75% (enzyme activity; inhibitor; radiometric; 1 µM).
The remaining activity of Nc1nc(NC2CCCCC2)sc1C(=O)c1ccccc1 is reported as 81% (enzyme activity; inhibitor; 10 µM).
With O=C(Nc1ccc(Oc2ccc(F)cc2)cc1)N1CCc2ncccc2[C@H]1c1ccc(F)cc1 the remaining binding was 95% (cell-free assay; competition with immobilised ligand; 1 µM).
The remaining activity of O=C(Nc1cnn(-c2csc(C(=O)NC3COC3)c2)c1)Nc1ccccc1Cl is reported as 93.7% (enzyme activity; inhibitor; 5 µM).
For CNCc1ccc(-c2cc(-c3nc(-c4ccc(S(=O)(=O)C(C)C)cc4)cnc3N)on2)cc1, the inhibition was 0% (enzyme activity; inhibitor; 0.4 µM).
For O=C1CCc2cc(Nc3cc(OC4CCOCC4)c([N+](=O)[O-])cc3Cl)ccc2N1, the remaining binding was 100% (cell-free assay; competition with immobilised ligand; 1 µM).
With CCN(CC)CCNC(=O)c1c(C)[nH]c(/C=C2\C(=O)Nc3ccc(F)cc32)c1C the inhibition was 28% (enzyme activity; inhibitor; 0.3 µM).
Cc1cc(-n2nc(Cc3cc(F)cc(C(F)(F)F)c3)nc2C)ccc1C(N)=O has a remaining binding of 100% (cell-free assay; competition with immobilised ligand; 1 µM).
Cc1ccc(Nc2nccc(N(C)c3ccc4c(C)n(C)nc4c3)n2)cc1S(N)(=O)=O has an inhibition of -2% (enzyme activity; inhibitor; 10 µM).
Cc1ccc(C(=O)Nc2ccc(CN3CCN(C)CC3)c(C(F)(F)F)c2)cc1C#Cc1cnc2cccnn12 has a remaining activity of 94% (enzyme activity; inhibitor; 23.5 nM).
With CCCOc1ccc(OC)c(F)c1C(=O)c1ccc(C(=O)N[C@@H]2CNC[C@H]2NC(=O)c2ccc3[nH]ncc3c2)cc1 the remaining activity was 34% (enzyme activity; inhibitor; 0.75 µM).
For COc1cc(Nc2cnc(C#N)c(O[C@H](C)CN(C)C)n2)ncc1-c1cnn(C)c1, the remaining activity was 79% (enzyme activity; inhibitor; radiometric; 1 µM).
For O=C(NS(=O)(=O)c1ccc(NCC2CCOCC2)c([N+](=O)[O-])c1)c1ccc(N2CCN(Cc3ccc(C(F)(F)F)cc3-c3ccc(Cl)cc3)CC2)cc1Oc1cnc2[nH]ccc2c1, the remaining binding was 88% (cell-free assay; competition with immobilised ligand; 1 µM).
The inhibition of CSc1nc(C)c(-c2ccnc(Nc3ccc(N4CCOCC4)cc3)c2)[nH]1 is reported as 34.8% (enzyme activity; inhibitor; 10 µM).
N#CCCc1ccc2c(c1)-c1[nH]c3ccc([N+](=O)[O-])cc3c1CC(=O)N2 has a remaining signal of 87.9% (cell-free assay; 0.5 µM).
